# Screening results deposited in PubChem by Johns Hopkins Ion Channel Center.
# MrgX1 allo act = positive allosteric modulators of MrgX1, primary screen, HEK293 cells, Fluo-4 calcium flux | Mas-related G-protein coupled receptor member X1 (Homo sapiens), Q96LB2 | FDSS; hits give high values | B-score at 10 µM | 310,000 compounds, 0.63% hits | AID 588675, 2011;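 active = plate-corrected calcium response at least 3 library SD above typical, normal starting fluorescence, not activating the receptor alone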;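 also: compound read alongside a low EC10 to EC30 dose of BAM8-22 agonist; peak minus trough fluorescence over baseline measured at the second addition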
# Target sequence (Q96LB2 whole entry, looked up): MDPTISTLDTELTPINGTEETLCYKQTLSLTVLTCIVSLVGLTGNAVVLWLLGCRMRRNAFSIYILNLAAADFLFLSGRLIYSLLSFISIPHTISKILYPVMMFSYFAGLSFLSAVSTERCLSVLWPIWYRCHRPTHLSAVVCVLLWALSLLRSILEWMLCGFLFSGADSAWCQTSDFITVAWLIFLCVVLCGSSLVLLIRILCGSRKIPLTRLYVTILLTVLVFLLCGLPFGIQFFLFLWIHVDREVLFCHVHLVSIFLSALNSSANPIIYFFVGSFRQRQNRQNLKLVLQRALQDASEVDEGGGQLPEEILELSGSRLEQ
# MrgX1 ag = agonists of human MrgX1 receptor, primary screen, HEK293 cells, Fluo-4 calcium flux; Mas-related G-protein coupled receptor member X1 (Homo sapiens), Q96LB2; Fluo-4 calcium fluorescence, agonist mode; hits give high values; B-score at 10 µM; 310,000 compounds, 0.44% hits; AID 588627, 2011;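 active = calcium response B-score plate-corrected fluorescence ratio at least 3 library SD, with starting fluorescence B-score inside 5 SD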
#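 Test system: Stable human MrgX1 HEK293 cell line | Schedule: Overnight plating before 1 h dye loading | Read-out basis: Baseline-normalised fluorescence change ratio, B-scored | Detection: Kinetic calcium dye fluorescence, Fluo-4 NW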
# RGS4 block = RGS4 inhibitors, primary screen, cell-based, HEK293 M3R inducible RGS4, calcium flux. B-score at 10 µM. Regulator of G-protein signaling 4 (Homo sapiens), P49798. 310,000 compounds, 0.45% hits. Fluo-4 calcium flux; hits give high values; triggered by carbachol at its EC20;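 active = B-score, a plate-corrected calcium signal, over three deviations above library mean, with baseline fluorescence within five deviations of library mean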;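 also: RGS4 expression induced by doxycycline in cells with stable M3 receptor; B-score is computed from the integrated fluorescence ratio over baseline after carbachol; higher B-score means a larger calcium signal and so more RGS4 inhibition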
# Target sequence (P49798 whole entry, looked up): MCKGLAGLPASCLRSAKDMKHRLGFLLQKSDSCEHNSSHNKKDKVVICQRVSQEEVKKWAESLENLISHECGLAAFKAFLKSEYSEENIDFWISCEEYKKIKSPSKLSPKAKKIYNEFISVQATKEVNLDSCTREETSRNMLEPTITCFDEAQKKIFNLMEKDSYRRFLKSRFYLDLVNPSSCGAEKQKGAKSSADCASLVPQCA
# MrgX1 antag = antagonists of human MrgX1 receptor, primary screen, HEK293 cells, Fluo-4 calcium flux; 310,000 compounds, 1.3% hits; BAM8-22 antagonism; hits give low values; B-score at 10 µM;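 active = calcium-response B-score plate-corrected more than 3 library SD below zero, starting fluorescence within 5 deviations, no agonist response on first addition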;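 also: peak minus trough fluorescence over baseline after final BAM8-22 challenge near maximal dose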
# RGS4 act = RGS4 potentiators or activators, primary screen, cell-based, HEK293 M3R inducible RGS4, calcium flux. carbachol calcium flux Fluo4; hits give low values. B-score at 10 µM. 310,000 compounds, 0.92% hits. AID 463111, 2010;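 active = B-score of the integrated calcium signal more than 4 SD below the library mean, with starting fluorescence not abnormally high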;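 also: negative B-score means reduced calcium response which marks RGS4 activation or potentiation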
#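 System: HEK293 FlpIn-TREx cells, stable M3R, doxycycline-inducible RGS4. Timing: overnight RGS4 induction, 30 min dye load 37 °C, 20 min compound RT. Also added: carbachol, ECmax concentration. Measured by: Fluo4 fluorescence kinetic imaging of calcium. Evaluation: integrated calcium ratio converted to B score.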
# MrgX1 antag conf = MrgX1 receptor antagonists, duplicate retest, confirmation, HEK293 cells, Fluo-4 calcium flux | 2,300 compounds, 19% hits | remaining BAM8-22 calcium response % of control (hits give low values), % at 10 µM | shares compounds with MrgX1 antag | BAM8-22 calcium flux; hits give low values | AID 602420, 2012;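 active = remaining agonist calcium response no higher than 100% minus 3 SD of agonist-only control wells, with starting fluorescence near control levels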;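 also: agonist BAM8-22 given at a near maximal EC90 to ECmax level; peak minus minimum fluorescence divided by baseline after agonist addition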
# HEK293 Ca flux = nonspecific calcium signal in parental HEK293, confirmation, counter-screen for MrgX1 antagonist project, parental HEK293 cells, Fluo-4 calcium flux; shares compounds with MrgX1 antag; Fluo-4 calcium fluorescence, FDSS; fluorescence ratio F(max-min)/F0 at 10 µM; 4,000 compounds, 2% hits; AID 624111, 2012;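 active = duplicate-averaged calcium fluorescence ratio at least three times the standard deviation of buffer wells, a nonspecific response in parental cells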
# HEK293 Ca counter = calcium response in parental HEK293 cells, primary screen, counter-screen for MrgX1 allosteric activator project, cell-based, Fluo-4 calcium flux, duplicate. Fluo-4 fluorescence ratio; hits give high values. AID 624114, 2012. shares compounds with MrgX1 antag. 4,000 compounds, 0.4% hits. fluorescence ratio F(max-min)/F0 at 10 µM;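 active = calcium fluorescence ratio, averaged over duplicates, at least 3 SD of the buffer-well ratio, meaning a nonspecific response in receptor-free cells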;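 also: untransfected parental HEK293 lacking MrgX1 used as counterscreen for MrgX1 allosteric activators; fluorescence change taken during the second addition on a kinetic imager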
# HEK293 Ca cntr2 = calcium response in parental HEK293 cells, primary screen, counter-screen for MrgX1 agonist project, cell-based, Fluo-4 calcium flux, duplicate, agonist mode; shares compounds with MrgX1 antag; Fluo-4 calcium fluorescence (FDSS); hits give high values; fluorescence ratio F(max-min)/F0 at 10 µM; 4,000 compounds, 8.7% hits; AID 624115, 2012;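 active = calcium fluorescence ratio at least three times the spread of buffer wells, meaning a non-specific response in parental cells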
# An asterisk follows results filed as active; i = inactive; nt = not tested or not shown. Hits are enriched below; roughly 3.5% of the tested compounds scored in any of these assays.
SMILES,MrgX1 allo act,MrgX1 ag,RGS4 block,MrgX1 antag,RGS4 act,MrgX1 antag conf,HEK293 Ca flux,HEK293 Ca counter,HEK293 Ca cntr2
CS(=O)(=O)c1ccc(-n2c(=O)n(Cc3ccccc3)c(=O)c3[nH]cnc32)cc1,i,i,i,i,i,nt,nt,nt,nt
CN(C)C(CNC(=O)CCc1nc2sc3c(c2c(=O)[nH]1)CCCC3)c1ccccc1 (centres undefined),i,i,i,-6.48*,i,i,i,i,i
CCC(=O)N(Cc1cc2cccc(C)c2[nH]c1=O)c1ccccc1OC,i,i,i,-5.29*,i,i,i,i,i
CCOC(=O)N1CCC(=NNC(=O)NC2CCCCC2)CC1,i,i,i,-21.1*,i,i,i,i,i
COc1ccccc1CNC(=O)COC(=O)C1CCN(c2ccc(C(F)(F)F)cn2)CC1,i,i,i,-7.65*,i,i,i,i,i
CCc1cccc(NC(=O)CCc2nc(-c3cccs3)no2)c1,i,i,i,i,i,nt,nt,nt,nt
Cc1ccsc1-c1nc(CSCC(=O)NCc2ccc3c(c2)OCO3)c(C)o1,i,i,i,-4.83*,i,i,i,i,50.8*
COc1ccc(OCC(=O)Nc2ccc(Cl)cc2)cc1,i,i,i,-4.96*,i,i,i,i,i
COc1ccc(NC(=O)c2ccc(-n3cncn3)c([N+](=O)[O-])c2)cc1OC,i,i,i,i,i,nt,nt,nt,nt
CCN1/C(=C/c2ccc3ccccc3[n+]2CC)C=Cc2ccccc21,i,i,i,-13.4*,-9.21*,i,nt,nt,nt
CC(NC(=O)CN1C(=O)NC(C)(c2cccc3ccccc23)C1=O)c1ccccc1 (centres undefined),i,i,i,i,i,nt,nt,nt,nt
NCCSC1CC(=O)N(c2ccc(Cl)c(Cl)c2)C1=O (centres undefined),i,i,i,i,i,nt,nt,nt,nt
C#CCN1C(=O)S/C(=C/c2cc(C)n(CC)c2C)C1=O,i,i,i,i,i,nt,nt,nt,nt
COc1ccc(CC(=O)OCC(=O)NCc2ccco2)cc1OC,i,i,i,-5.35*,i,i,i,i,i
CC1(c2ccc(OC(F)F)cc2)NC(=O)N(CC(=O)Nc2ccc(S(N)(=O)=O)cc2)C1=O (centres undefined),i,i,i,-6.93*,i,i,i,i,i
Oc1ccc(NC(=S)N=Nc2c(O)[nH]c3ccc(Br)cc23)cc1,nt,nt,i,nt,i,nt,nt,nt,nt
Cc1ccsc1C(=O)N(Cc1nnc(-c2ccccc2Cl)o1)C1CC1,i,i,i,-5.8*,i,i,i,i,i
COc1ccc(OCC(=O)NNC(=S)NC(=O)C2CC2)cc1,i,i,i,i,i,nt,nt,nt,nt
CCN(CC)c1c([N+](=O)[O-])c(=O)oc2ccccc12,i,i,i,i,i,nt,nt,nt,nt
CC1CC(CN)CC(CO)C1 (centres undefined),i,i,i,i,i,nt,nt,nt,nt
CCCCn1c(SCC(=O)NC2CCCC2)nnc1-c1ccco1,i,i,i,i,i,nt,nt,nt,nt
O=S(=O)(Nc1ncccn1)c1ccc(NC(=S)Nc2ccccc2Cl)cc1,i,i,i,i,i,nt,nt,nt,nt
Nc1c(C=C2C=CC(=O)C=C2)c(=O)nc2sc(CC(=O)N3CCCC3)nn12,i,i,i,i,i,nt,nt,nt,nt
O=C(Nc1nnc(C2CC2)s1)c1ccc(Cl)c(S(=O)(=O)N2CCc3ccccc3C2)c1,i,i,i,-6.35*,i,62.8%*,i,i,i
O=C1Nc2cc(C(=O)N3CCOCC3)ccc2S/C1=C\c1ccccc1,i,i,i,i,i,nt,nt,nt,nt
SMILES,MrgX1 allo act,MrgX1 ag,RGS4 block,MrgX1 antag,RGS4 act,MrgX1 antag conf,HEK293 Ca flux,HEK293 Ca counter,HEK293 Ca cntr2
COCCn1c(C)cc(C(=O)CSc2n[nH]c(N)n2)c1C,i,i,i,-4.83*,i,i,i,i,i
CCc1ccc(NC(=O)C2CCCN2S(=O)(=O)c2ccc3c(c2)n(C)c(=O)c(=O)n3C)cc1 (centres undefined),i,i,i,i,i,nt,nt,nt,nt
COc1ccc(OC)c(-n2c(SCC(N)=O)nnc2-c2c[nH]c3ccccc23)c1,i,i,i,-6.73*,i,i,i,i,i
CCOc1ccc(N(CC(=O)N2CCCC2)S(=O)(=O)c2ccc(Cl)cc2)cc1,i,i,i,i,i,nt,nt,nt,nt
CCCc1nc2ccccc2c(=O)n1CC(=O)c1ccccc1,i,i,i,-5.77*,i,i,i,i,i
O=C(NCCC1=CCCCC1)c1cc(-c2ccncc2)nc2ccccc12,i,i,i,i,i,nt,nt,nt,nt
Fc1ccc(COc2ccccc2C(=S)N2CCCC2)cc1,i,i,i,-5.4*,i,i,i,i,i
CCOCCn1c(CN2CCN(c3ccccc3)CC2)nc2c1c(=O)n(C)c(=O)n2C,i,i,i,-7.43*,i,i,i,i,i
N#CCCN=C(NS(=O)(=O)c1ccccc1)c1ccccc1,i,i,i,i,i,nt,nt,nt,nt
Cc1nc2sc(C(=O)OC(C)C)c(N)c2c(C)c1C,i,i,i,i,i,nt,nt,nt,nt
CCN1CCN(C(=S)Nc2ccc3nc(N4CCN(CC)CC4)cc(C)c3c2)CC1,i,i,i,-4.95*,i,i,i,i,i
